ChEMBL document CHEMBL5260806, “Hydrogen peroxide activated quinone methide precursors with enhanced DNA cross-linking capability and cytotoxicity towards cancer cells” (Eur J Med Chem, 2017)

Columns and labels:
DU-145 = assay: Anticancer activity against human DU-145 cells assessed as cell growth inhibition incubated for 48 hrs by sulforhodamine B assay; format: functional
How it was run: (§1)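 NCI-60 screen: cell lines grown in RPMI 1640 with 5% FBS and 2 mM L-glutamine, plated in 96-well plates at 5,000–40,000 cells/well depending on doubling time. Each line has one single-dose arm at 10 µM and one dose-response arm giving GI50.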

SK-MEL-5 = assay: Anticancer activity against human SK-MEL-5 cells assessed as cell growth inhibition at 10 uM incubated for 48 hrs by sulforhodamine B assay; format: functional; conditions: read-out: GI
How it was run: (§2)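 NCI DTP 60-cell-line screen run at National Cancer Institute. Cells grown in RPMI 1640 with 5% fetal bovine serum and 2 mM L-glutamine, seeded at 5,000–40,000 cells/well depending on doubling time. Single-dose screen at 10 µM gives growth percentage; dose-response series gives GI50.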

NCI/ADR-RES = assay: Anticancer activity against human NCI/ADR-RES cells assessed as cell growth inhibition incubated for 48 hrs by sulforhodamine B assay; format: functional; how it was run: as §2
MOLT-4 = assay: Anticancer activity against human MOLT-4 cells assessed as cell growth inhibition incubated for 48 hrs by sulforhodamine B assay; format: functional; how it was run: as §2
HOP-62 [1] = assay: Anticancer activity against human HOP-62 cells assessed as cell growth inhibition incubated for 48 hrs by sulforhodamine B assay; format: functional; how it was run: as §1
HOP-62 [2] = assay: Anticancer activity against human HOP-62 cells assessed as cell growth inhibition at 10 uM incubated for 48 hrs by sulforhodamine B assay; format: functional; conditions: read-out: GI; how it was run: as §1
HOP-92 = assay: Anticancer activity against human HOP-92 cells assessed as cell growth inhibition incubated for 48 hrs by sulforhodamine B assay; format: functional; how it was run: as §1
U-251 = assay: Anticancer activity against human U-251 cells assessed as cell growth inhibition incubated for 48 hrs by sulforhodamine B assay; format: functional
HCT-116 = assay: Anticancer activity against human HCT-116 cells assessed as cell growth inhibition at 10 uM incubated for 48 hrs by sulforhodamine B assay; format: functional; conditions: read-out: GI; how it was run: as §1
NCI-H522 = assay: Anticancer activity against human NCI-H522 cells assessed as cell growth inhibition incubated for 48 hrs by sulforhodamine B assay; format: functional; how it was run: as §2
SK-OV-3 = assay: Anticancer activity against human SK-OV-3 cells assessed as cell growth inhibition incubated for 48 hrs by sulforhodamine B assay; format: functional
RXF 393 = assay: Anticancer activity against human RXF 393 cells assessed as cell growth inhibition incubated for 48 hrs by sulforhodamine B assay; format: functional; how it was run: as §2
SNB-75 = assay: Anticancer activity against human SNB-75 cells assessed as cell growth inhibition at 10 uM incubated for 48 hrs by sulforhodamine B assay; format: functional; conditions: read-out: GI
DNA = assay: Induction of [32P]-labeled 49-mer oligonucleotide duplex DNA 25 (unknown origin) interstrand cross-linking at 2 mM for 24 hrs without H2O2 by PAGE; format: functional
MCF7 = assay: Anticancer activity against human MCF7 cells assessed as cell growth inhibition at 10 uM incubated for 48 hrs by sulforhodamine B assay; format: functional; conditions: read-out: GI; how it was run: as §2
A549 = assay: Anticancer activity against human A549 cells assessed as cell growth inhibition incubated for 48 hrs by sulforhodamine B assay; format: functional; how it was run: as §1
SF-268 = assay: Anticancer activity against human SF-268 cells assessed as cell growth inhibition incubated for 48 hrs by sulforhodamine B assay; format: functional; how it was run: as §2
HCT-15 = assay: Anticancer activity against human HCT-15 cells assessed as cell growth inhibition incubated for 48 hrs by sulforhodamine B assay; format: functional; how it was run: as §1
[3] = Anticancer activity against human CLL cells assessed as reduction in cell viability incubated for 24 hrs by Annexin/PI staining based fluorescence assay; format: functional
How it was run: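 CLL lymphocytes were taken from patients' peripheral blood (n=3) by Ficoll-Hypaque, suspended in 10% autologous plasma in RPMI, and exposed to 1, 5, 10, 20, 50 and 100 µM. Viability was measured by annexin V/propidium iodide binding. IC50 comes from one representative patient.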

SNB-19 = assay: Anticancer activity against human SNB-19 cells assessed as cell growth inhibition incubated for 48 hrs by sulforhodamine B assay; format: functional
[4] = Toxicity in healthy human lymphocytes assessed as reduction in cell viability at 10 uM after 24 hrs by Annexin/PI staining based fluorescence assay; conditions: lymphocyte
How it was run: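 Normal donor lymphocytes (n=2) isolated from peripheral blood by Ficoll-hypaque, in RPMI with 10% autologous plasma. Exposed to 10 µM for 24 h; % viable cells by annexin/PI binding.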

UACC-62 = assay: Anticancer activity against human UACC-62 cells assessed as cell growth inhibition incubated for 48 hrs by sulforhodamine B assay; format: functional
EKVX = assay: Anticancer activity against human EKVX cells assessed as cell growth inhibition incubated for 48 hrs by sulforhodamine B assay; format: functional; how it was run: as §1
NCI-H460 = assay: Anticancer activity against human NCI-H460 cells assessed as cell growth inhibition incubated for 48 hrs by sulforhodamine B assay; format: functional; how it was run: as §2

With `COc1cc(CBr)c(B2OC(C)(C)C(C)(C)O2)c(CBr)c1` as the compound, how does the GI50 (DU-145) read?
The GI50 was 2000 nM.

And the inhibition of growth at 10 µM (SK-MEL-5)?
Its inhibition of growth at 10 µM is < 50%.

And the GI50 (NCI/ADR-RES)?
Its GI50 is 2000 nM.

And the GI50 (MOLT-4)?
Its GI50 is 2000 nM.

What about the GI50 (HOP-62 [1]) of the same compound?
Its GI50 is 2000 nM.

What about the inhibition of growth at 10 µM (HOP-62 [2]) of the same compound?
Its inhibition of growth at 10 µM is < 50%.

And the GI50 (HOP-92)?
The GI50 was 2000 nM.

And the GI50 (U-251)?
The GI50 was 2000 nM.

And the inhibition of growth at 10 µM (HCT-116)?
The inhibition of growth at 10 µM was < 50%.

And the GI50 (NCI-H522)?
The GI50 was 2000 nM.

What about the GI50 (SK-OV-3) of the same compound?
The GI50 was 2000 nM.

What about the GI50 (RXF 393) of the same compound?
Its GI50 is 2000 nM.

What about the inhibition of growth at 10 µM (SNB-75) of the same compound?
The inhibition of growth at 10 µM was < 50%.

And the Activity (DNA)?
The Activity was 0%.

And the inhibition of growth at 10 µM (MCF7)?
The inhibition of growth at 10 µM was < 50%.

What about the GI50 (A549) of the same compound?
Its GI50 is 2000 nM.

And the GI50 (SF-268)?
Its GI50 is 2000 nM.

What about the GI50 (HCT-15) of the same compound?
The GI50 was 2000 nM.

And the IC50 [3]?
Its IC50 is 28.4 µM.

And the GI50 (SNB-19)?
The GI50 was 2000 nM.

What about the Activity [4] of the same compound?
The Activity was “Non-Toxic”.

And the GI50 (UACC-62)?
The GI50 was 2000 nM.

What about the GI50 (EKVX) of the same compound?
The GI50 was 2000 nM.

And the GI50 (NCI-H460)?
The GI50 was 2000 nM.
